Data reported in ChEMBL document CHEMBL3352678, “Synthesis and acetylcholinesterase inhibitory activity of Mannich base derivatives flavokawain B” (Bioorg Med Chem Lett, 2014).

Tests used:
[1] = Octanol-buffer partition coefficient, log p of the compound at pH 7.4 for 24 hrs by shake flask method; assay type: physicochemical
In short: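 Partitioning between n-octanol and buffer at pH 7.4 by the classical shake-flask method. Compound in each phase quantified by reverse-phase HPLC. log P calculated from the phase distribution.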

Acetylcholinesterase [2] = molecular target: T1, Acetylcholinesterase (Rattus norvegicus, UniProt P37136); experiment: Inhibition of Sprague-Dawley rat brain AChE using acetylthiocholin iodide as substrate preincubated for 25 mins by Ellman's/UV-vis spectroscopy analysis
T1 sequence (P37136 whole entry): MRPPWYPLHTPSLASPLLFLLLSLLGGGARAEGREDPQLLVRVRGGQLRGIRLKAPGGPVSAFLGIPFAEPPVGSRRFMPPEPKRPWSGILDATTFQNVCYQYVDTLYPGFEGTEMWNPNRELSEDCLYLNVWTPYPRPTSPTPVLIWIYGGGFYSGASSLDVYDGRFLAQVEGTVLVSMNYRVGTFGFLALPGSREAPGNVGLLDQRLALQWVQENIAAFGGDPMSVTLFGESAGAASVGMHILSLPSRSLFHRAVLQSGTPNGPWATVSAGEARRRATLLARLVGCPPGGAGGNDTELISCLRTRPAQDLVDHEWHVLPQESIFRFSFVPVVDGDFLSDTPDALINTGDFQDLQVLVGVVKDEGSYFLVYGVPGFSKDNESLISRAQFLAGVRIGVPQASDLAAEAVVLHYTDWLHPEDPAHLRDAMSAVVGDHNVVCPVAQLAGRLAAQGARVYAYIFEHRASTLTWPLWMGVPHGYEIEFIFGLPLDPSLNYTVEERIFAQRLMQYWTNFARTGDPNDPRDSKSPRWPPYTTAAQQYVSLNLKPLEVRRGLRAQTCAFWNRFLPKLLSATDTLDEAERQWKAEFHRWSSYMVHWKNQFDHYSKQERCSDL
In short: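 Modified Ellman's method. Inhibition ratio was calculated from absorbance of the AChE-catalysed reaction product. IC50 was taken as the concentration causing 50% loss of enzyme activity.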

Acetylcholinesterase [3] = molecular target: T1, Acetylcholinesterase; experiment: Inhibition of Sprague-Dawley rat brain AChE using acetylthiocholin iodide as substrate by Michaelis-Menten equation
In short: (§1)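 Kinetic analysis: Km and vmax were determined at several inhibitor concentrations. Ki for the free enzyme came from a linear replot of slope against inhibitor concentration. Ki′ for the enzyme–substrate complex came from a linear replot of intercept against inhibitor concentration.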

Acetylcholinesterase [4] = molecular target: T1, Acetylcholinesterase; experiment: Inhibition of Sprague-Dawley rat brain AChE by Michaelis-Menten equation; in short: as §1

Compound `COc1cc(OC)c(C(=O)/C=C/c2ccccc2)c(O)c1CN(C)C` has a logD at 24 h [1] of 1.61 and an IC50 (Acetylcholinesterase [2]) of 18.8 µM.
`CCN(CC)Cc1c(OC)cc(OC)c(C(=O)/C=C/c2ccccc2)c1O` gave a logD at 24 h [1] of 1.69 and an IC50 (Acetylcholinesterase [2]) of 15.1 µM.
`CCCN(CCC)Cc1c(OC)cc(OC)c(C(=O)/C=C/c2ccccc2)c1O` gave a logD at 24 h [1] of 1.77 and an IC50 (Acetylcholinesterase [2]) of 54.8 µM.
With `COc1cc(OC)c(C(=O)/C=C/c2ccccc2)c(O)c1CN1CCCC1` the logD at 24 h [1] was 1.74 and the IC50 (Acetylcholinesterase [2]) was 16.1 µM.
`COc1cc(OC)c(C(=O)/C=C/c2ccccc2)c(O)c1CN1CCCCC1` showed a logD at 24 h [1] of 1.75, a Ki (Acetylcholinesterase [3]) of 4.58 µM and an IC50 (Acetylcholinesterase [2]) of 4.15 µM. It also gave a Ki (Acetylcholinesterase [4]) of 2.75 µM.
Work on `COc1cc(OC)c(C(=O)/C=C/c2ccccc2)c(O)c1CN1CCOCC1` yielded a logD at 24 h [1] of 1.63 and an IC50 (Acetylcholinesterase [2]) of 265 µM.
Work on `COc1cc(OC)c(C(=O)/C=C/c2ccccc2)c(O)c1CN1CCN(C)CC1` yielded a logD at 24 h [1] of 1.58 and an IC50 (Acetylcholinesterase [2]) of 12.4 µM.
